Measurements as given in ChEMBL document CHEMBL1143932, “Biochemical and biological properties of 5-bromotubercidin: differential effects on cellular DNA-directed and viral RNA-directed RNA synthesis” (Bioorg Med Chem, 2008).
Active and inactive are the calls of the source. No cut-off for these calls is given here.

Experiments:
Oryctolagus cuniculus [1] = species: Oryctolagus cuniculus; assay: Activity of rabbit liver adenosine kinase
How it was run: (§1)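 Adenosine kinase partially purified from rabbit liver. Assay in 20 mM KPO4 pH 5.8 with 0.7 mM ATP, 0.25 mM phosphoenol pyruvate, 0.5 mM MgCl2, 50 mM KCl, pyruvate kinase and 7–70 µM radioactive nucleoside substrate, at 25 °C. Reaction stopped with 0.25 M perchloric acid. Nucleotides separated by paper electrophoresis at pH 3.5 and counted by scintillation. Km, Ki and relative Vmax (adenosine = 100) derived.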

L2 = assay: Growth inhibition of mouse L2 cells at 15 uM
Oryctolagus cuniculus [2] = species: Oryctolagus cuniculus; assay: Activity of rabbit liver adenosine kinase relative to adenosine; how it was run: as §1

Compound	Km (Oryctolagus cuniculus [1]) [µM]	Vmax (Oryctolagus cuniculus [1]) [µM/min]	Activity (L2)	Activity (Oryctolagus cuniculus [2])
Nc1ncnc2c1ncn2[C@@H]1O[C@H](CO)[C@@H](O)[C@H]1O	5.5	3.13	–	–
Nc1ncnc2c1ccn2[C@@H]1O[C@H](CO)[C@@H](O)[C@H]1O	9.5	3.57	Active	114
